Reference: publication PMC5346068 (ACS infectious diseases, 2017)
≈ marks a conversion by molar mass, not a printed value. Entries after “also recorded” stand apart in the source; their conditions may differ.

Columns and labels:
[1] = test system: T. b. brucei (GVR 35 strain); assay: Murine CNS infection model; type: in vivo, mouse; details: tail blood; for mice with no detectable parasitemia, day 28: 1 at 20 mg/kg/day days 21-25, Berenil single 40 mg/kg day 21
In short: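 Mice were infected on day 0 with T. b. brucei GVR 35, in two groups of 5, and checked for parasitemia on day 14. The control group got a single 40 mg/kg Berenil dose on day 21, then vehicle (DMSO in PBS) on days 22–25. The treated group got test compound at 20 mg/kg/day on days 21–25 and again on days 28–32. Tail blood was examined on days 14, 28, 35, 39 and 43.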

[2] = test system: T. brucei rhodesiense; details: T. brucei rhodesiense mouse model of HAT; cited from earlier work
[3] = Rat hepatocyte clearance; type: in vitro ADME; details: rat hepatocytes
[4] = Human liver microsome clearance; type: in vitro ADME; details: liver microsomes
[5] = Human plasma protein binding; type: in vitro ADME
[6] = test system: wild-type T. brucei; assay: Wild-type T. brucei growth inhibition assay; type: cell-based; details: Trypanosoma brucei, read-out: WT EC50
[7] = biological target: T1, T. brucei MetRS (Trypanosoma brucei brucei, UniProt Q38C91); assay: T. brucei MetRS inhibition assay; type: biochemical
T1 sequence (Q38C91 1-773): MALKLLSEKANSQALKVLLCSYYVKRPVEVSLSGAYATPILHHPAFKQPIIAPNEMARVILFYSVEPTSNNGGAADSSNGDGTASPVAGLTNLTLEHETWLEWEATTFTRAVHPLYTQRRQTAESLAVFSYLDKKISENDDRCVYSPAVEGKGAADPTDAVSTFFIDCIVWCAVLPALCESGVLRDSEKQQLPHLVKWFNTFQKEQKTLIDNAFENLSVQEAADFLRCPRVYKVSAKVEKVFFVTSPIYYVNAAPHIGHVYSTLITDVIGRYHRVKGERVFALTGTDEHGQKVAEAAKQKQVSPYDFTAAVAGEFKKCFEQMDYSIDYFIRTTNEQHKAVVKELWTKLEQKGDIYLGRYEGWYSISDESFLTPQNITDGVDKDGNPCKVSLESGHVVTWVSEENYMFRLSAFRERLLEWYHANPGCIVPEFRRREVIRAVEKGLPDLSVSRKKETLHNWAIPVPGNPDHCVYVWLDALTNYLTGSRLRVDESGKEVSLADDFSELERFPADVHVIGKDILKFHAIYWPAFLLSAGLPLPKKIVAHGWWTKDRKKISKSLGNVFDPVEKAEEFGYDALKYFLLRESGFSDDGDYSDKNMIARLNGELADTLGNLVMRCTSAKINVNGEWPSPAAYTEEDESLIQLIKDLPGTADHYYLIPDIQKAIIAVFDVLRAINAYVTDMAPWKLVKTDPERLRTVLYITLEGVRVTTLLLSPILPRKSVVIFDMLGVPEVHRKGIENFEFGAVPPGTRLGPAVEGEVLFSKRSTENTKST

[8] = MRC5-SV2 human lung cell toxicity; type: cell-based; details: MRC5-SV2 human lung cells
[9] = Mouse plasma and brain pharmacokinetics; type: in vivo, female BALB/c mice; details: female, BALB/c, brain, ip, 10 mg/kg
In short: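 Female BALB/c mice received a single intraperitoneal 10 mg/kg dose of test compound. Drug levels were measured in plasma and brain, and the brain-to-plasma ratio and brain concentration were taken at the 24 h time point.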

[10] = test system: T. brucei; assay: T. brucei in vitro growth inhibition; type: cell-based; details: Trypanosoma brucei, read-out: T. brucei EC50
[11] = Aqueous solubility; type: physicochemical
[12] = test system: 1433-resistant T. brucei; assay: microbe, parasite or virus in culture; type: cell-based, Trypanosoma brucei; details: for EC50: Trypanosoma brucei, read-out: 1433 resistant EC50; for 1433 resistant EC50 / WT EC50: fold shift resistant vs wild-type
[13] = logD 7.4; type: physicochemical; details: pH 7.4

Compound	mice with no detectable parasitemia, day 28 [1]	parasitemia, day 39 [1]	mice showing a relapse, day 43 ([1]; day 43, group of 5 mice)	efficacy in bloodstream infection mouse model [2]	Rat Hepatocyte Clint [3]	microsomal CLint [4]	fraction unbound [5]	EC50 [6]	IC50 [7]	EC50 [8]	concentration at 24 h [9]	EC50 [10]	solubility [11]	EC50 [12]	1433 resistant EC50 / WT EC50 [12]	logD [13]	T. brucei MetRS inhibition ([7]; up to 10 µM)
CC(=O)NCC(=O)O.CC(=O)NCC(=O)O.N=C(N)c1ccc(N=NNc2ccc(C(=N)N)cc2)cc1 [Berenil]	no detectable levels of parasitemia	no detectable levels of parasitemia	2														
OCCn1c(CNCCCNc2nc3ccccc3[nH]2)cc2c(Cl)cc(Cl)cc21 [Compound 1, 2-(2-(((3-((1H–Benzo[d]imidazol-2-yl)amino)propyl)amino)methyl)-4,6-dichloro-1H–indol-1-yl)ethan-1-ol]	3/5	full relapse of parasites in the blood		cured a bloodstream infection	24.9 µL/min/10^6	24 µL/min/mg	< 0.001	0.13 ± 0.01 nM	< 25 nM	12000 nM	31.6 ng/g	0.96 nM	6.33 µM (≈ 2.74 µg/mL)	14 ± 1 nM	108	4	
N=C(N)c1ccc(OCCCCCOc2ccc(C(=N)N)cc2)cc1 [Pentamidine, reference compound]								1.5 ± 0.2 nM						1.1 ± 0.1 nM	0.73		no T. brucei MetRS inhibition; also recorded: does not inhibit T. brucei MetRS
